Ki data for seven compounds are collected here from BindingDB's records for doi:10.1021/jm00370a001 (1984).

As usually defined, the Ki is a measure of affinity in units of concentration, obtained from inhibition or displacement.

Each structure is given as a SMILES string. Peptide text beside a SMILES is read from it. * marks the point of attachment. Boc = CC(C)(C)OC(=O)*

In assay [1] the target is Cytosol aminopeptidase (Sus scrofa) (UniProt P28839). Briefly: Compound was evaluated for the inhibition of Leucine aminopeptidase and the inhibition constant was determined after preincubating the enzyme and inhibitor.
Assay [2] has the same target. The description is as above. This is another data set of the same source.
Experiment in assay [3]: as above
A further assay deals with Cytosol aminopeptidase (Homo sapiens, UniProt P28838). Briefly: Compound was evaluated for the inhibition of Leucine aminopeptidase and the inhibition constant was determined after preincubating the enzyme and inhibitor. The method in brief:
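For initial rates, enzyme was added to substrate plus inhibitor to start the reaction. For steady-state rates, enzyme was preincubated 15-20 min with inhibitor, then substrate was added. Double-reciprocal (Lineweaver-Burk) analysis was used.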

For assay [4], the target named is Cytosol aminopeptidase (Sus scrofa) (UniProt P28839). The experiment in a line: Compound was evaluated for the inhibition of Leucine aminopeptidase from porcine kidney and the inhibition constant was determined after preincubating the enzyme and inhibitor.

Sequence of Cytosol aminopeptidase (Sus scrofa) (P28839 whole entry, looked up): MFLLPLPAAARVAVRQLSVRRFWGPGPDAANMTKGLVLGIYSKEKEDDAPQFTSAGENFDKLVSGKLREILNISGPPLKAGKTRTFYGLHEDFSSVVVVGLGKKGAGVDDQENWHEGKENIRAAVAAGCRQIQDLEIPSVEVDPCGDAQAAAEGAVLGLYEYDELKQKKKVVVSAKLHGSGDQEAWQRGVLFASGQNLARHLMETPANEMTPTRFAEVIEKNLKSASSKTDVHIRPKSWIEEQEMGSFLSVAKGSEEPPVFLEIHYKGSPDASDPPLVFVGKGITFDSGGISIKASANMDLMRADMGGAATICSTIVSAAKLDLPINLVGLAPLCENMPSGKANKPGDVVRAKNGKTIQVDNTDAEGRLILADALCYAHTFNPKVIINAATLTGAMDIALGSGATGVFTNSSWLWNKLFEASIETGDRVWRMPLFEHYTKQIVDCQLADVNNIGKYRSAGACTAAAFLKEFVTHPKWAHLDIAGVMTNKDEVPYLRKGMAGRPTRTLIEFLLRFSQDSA
Sequence of Cytosol aminopeptidase (P28838 whole entry): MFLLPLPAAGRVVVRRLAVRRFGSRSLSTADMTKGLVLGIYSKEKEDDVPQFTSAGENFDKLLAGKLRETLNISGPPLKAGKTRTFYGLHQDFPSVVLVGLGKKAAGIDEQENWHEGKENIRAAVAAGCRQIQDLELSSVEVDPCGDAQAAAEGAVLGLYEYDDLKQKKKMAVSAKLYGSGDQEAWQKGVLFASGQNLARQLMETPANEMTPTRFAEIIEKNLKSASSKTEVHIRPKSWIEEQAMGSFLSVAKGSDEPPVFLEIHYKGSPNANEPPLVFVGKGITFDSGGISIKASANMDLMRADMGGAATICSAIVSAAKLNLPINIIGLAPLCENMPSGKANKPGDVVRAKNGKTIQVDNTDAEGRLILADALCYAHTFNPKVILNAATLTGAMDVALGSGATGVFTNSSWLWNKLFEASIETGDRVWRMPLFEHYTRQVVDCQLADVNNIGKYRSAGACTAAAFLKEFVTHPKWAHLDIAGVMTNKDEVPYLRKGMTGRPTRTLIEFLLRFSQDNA

With `CC(C)CCNC(=O)[C@@H](NC(=O)[C@@H](NC(=O)[C@H](O)[C@@H](N)CC(C)C)C(C)C)C(C)C` [3-Amino-2-hydroxy-5-methyl-hexanoic acid {2-methyl-1-[2-methyl-1-(3-methyl-butylcarbamoyl)-propylcarbamoyl]-propyl}-amide], the Ki in assay [1] worked out at 0.89 µM.

For `CC(C)C[C@@H](N)CC(=O)N[C@H](C(=O)N[C@H](C(=O)N[C@@H](CC(=O)O)C(=O)O)C(C)C)C(C)C` [2-{2-[2-(3-Amino-5-methyl-hexanoylamino)-3-methyl-butyrylamino]-3-methyl-butyrylamino}-succinic acid], in assay [2], the affinity corresponds to a Ki of 681 µM.

In the case of `CC(C)C[C@H](NC(=O)[C@@H](O)[C@H](N)CC(C)C)C(=O)O` [2-(3-Amino-2-hydroxy-5-methyl-hexanoylamino)-4-methyl-pentanoic acid], the affinity in assay [3], expressed as Ki, was 0.12 µM.

With `CC(C)CC(N)C(O)C(=O)NC(C(=O)NC(CC(=O)O)C(=O)O)C(C)C` (configuration not stated) [2-[2-(3-Amino-2-hydroxy-5-methyl-hexanoylamino)-3-methyl-butyrylamino]-succinic acid], the Ki in assay [3] came out at 1.24 µM.

With `CC(C)CC(NC(=O)[C@H](C)[C@@H](N)Cc1ccccc1)C(=O)O` (some centres not stated) [2-(3-Amino-2-methyl-4-phenyl-butyrylamino)-4-methyl-pentanoic acid], the Ki at Cytosol aminopeptidase was found to be 3.78 µM.

Consider `CC(C)CCNC(=O)[C@H](O)[C@@H](N)Cc1ccccc1` [3-Amino-2-hydroxy-N-(3-methyl-butyl)-4-phenyl-butyramide], for which the Ki in assay [4] was 0.5 µM.

The compound `CC(C)[C@H](NC(=O)OC(C)(C)C)C(=O)N[C@H](C(=O)N[C@@H](CC(=O)O)C(=O)O)C(C)C` [2-[2-(2-tert-Butoxycarbonylamino-3-methyl-butyrylamino)-3-methyl-butyrylamino]-succinic acid] (Boc-Val-Val-Asp-OH) showed a Ki in assay [4] of 1400 µM.
